Screening data (PubChem)
Rows were chosen to be rich in hits. Some 2.9% of all compounds tested hit in one or more screens of this group.
CDK5 inh: inhibitors of human CDK5/p35 kinase. AID 488839. 0.01% of 330,000 active. inhibition, % at 10 µM. Q00535+Q15078. Recombinant CDK5/p35, ADP-Glo luminescence, 60 min;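 active = highest replicate inhibition of at least 50% and at least 75% of replicates reaching 50%; inconclusive = only one of the two criteria met; inactive = both criteria failed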
Env fusion inh: inhibitors of HIV Env-mediated cell fusion. AID 651610. HeLa-JRFL Env/CEM21 cell fusion, luciferase. inhibition, % at 12.3 µM. 1.1% of 360,000 active;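 active = mean replicate inhibition score of at least 50 and every replicate individually at or above 50; inconclusive = only one of the two criteria met; inactive = mean below 50 and not all replicates reaching 50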
Cneo AK release: causes C. neoformans cell lysis. 0.2% of 360,000 active. lysis activity, % at 15 µM. adenylate kinase release luminescence, 4 h; normalised: neutral wells 0, clomiphene wells 100;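 active = mean lysis activity across replicates of at least 80%, whatever share of replicates individually reach that level; inactive = mean lysis activity below 80%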
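Test system: log-phase Cryptococcus neoformans yeast cells; Quantity: yeast cell density of 5 × 10^6 cells/mL; Buffer or medium: YPD; Doses: single compound concentration per well; Timing: 4 h at 37 °C static, read 1 h later; Measured by: AK luminescence; Read-out basis: lysis from increased AK signal; Control set: Clomiphene as positive control.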
GSIS activator: GLuc luminescence reporter in INS-1E cells, primary screen for activators of glucose-dependent secretion of insulin; activation, % at 16.6 µM; AID 743287; 0.61% of 370,000 active; INS-1E GLuc reporter insulin secretion, 2-3 h;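 active = lowest replicate activation of at least 40%, so every replicate reaches that level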
PAX8 inh HTS: PAX8 transcriptional activity inhibition | 1.2% of 360,000 active | RMG-I TPO-luciferase reporter, SteadyGlo, 24 h | AID 652154 | inhibition, % at 12.6 µM;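 active = mean replicate inhibition at least 60% with every replicate also reaching 60%; inconclusive = only one of the two criteria is met; inactive = mean below 60% and not all replicates reaching 60%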;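 note: luciferase light reporting Pax8 driven TPO promoter activity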
dFosB activator: enhances mouse delta FosB homodimer DNA binding; P13346; purified delta FosB, TAMRA-CDK5 oligo fluorescence polarization; percent of positive-control signal above neutral wells; activation, % at 25 µM; 0.99% of 340,000 active; AID 493131;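 active = mean activation above about 17%, with every replicate also reaching it, limit read from the data, passing the limit was not always enough; inconclusive = only one of the two conditions met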
Target sequence (P13346 whole entry, looked up): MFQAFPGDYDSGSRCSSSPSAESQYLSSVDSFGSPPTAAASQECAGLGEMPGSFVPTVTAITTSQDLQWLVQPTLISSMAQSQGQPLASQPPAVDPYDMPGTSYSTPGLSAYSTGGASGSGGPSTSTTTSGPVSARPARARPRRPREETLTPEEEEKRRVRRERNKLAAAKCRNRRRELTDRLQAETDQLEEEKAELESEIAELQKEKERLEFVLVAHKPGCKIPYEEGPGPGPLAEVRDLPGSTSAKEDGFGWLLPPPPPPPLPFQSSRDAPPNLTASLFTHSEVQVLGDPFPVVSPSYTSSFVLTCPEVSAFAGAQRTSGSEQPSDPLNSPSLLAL
Of the large screens only hits and unclear results are named; the others gave an inactive call.

C/C(=N\NC(=O)c1cc(-c2cccs2)nc2ccccc12)c1ccccn1	PAX8 inh HTS 79.3
CO[C@@H]1CN(C)C(=O)c2cc(NC(=O)Nc3cccc(F)c3)ccc2OC[C@@H](C)N(C(=O)C2CC2)C[C@@H]1C	none (no result: CDK5 inh, dFosB activator)
O=C(c1nnsc1S(=O)c1ccc(Cl)cc1)N1CCOCC1 (configuration not stated)	PAX8 inh HTS 111.9
Cn1c(NCc2c(O)ccc3ccccc23)nc2ccccc21	Env fusion inh 71.0 (no result: Cneo AK release, GSIS activator, PAX8 inh HTS)
Cc1nc(N2CCN(c3ccccc3)CC2)nc2c1C(=O)CC(c1ccccc1)C2 (configuration not stated)	Env fusion inh 64.5 (no result: GSIS activator, PAX8 inh HTS)
C[C@@H]1CN([C@H](C)CO)C(=O)c2cc(C#CCc3ccccc3)cnc2O[C@H]1CN(C)Cc1ccccn1	none (no result: CDK5 inh, PAX8 inh HTS, dFosB activator)
CCOc1ccc(-n2nnc3c(=O)n(CC(=O)N4CCCc5ccccc54)cnc32)cc1	none
C[C@@H]1CCCCO[C@@H](CN(C)C(=O)NC2CCCCC2)[C@@H](C)CN([C@H](C)CO)C(=O)c2cc(NC(=O)C3CCCCC3)ccc2O1	none (no result: CDK5 inh, dFosB activator)
CCS(=O)(=O)N1Cc2ccccc2CC1C(=O)NCC12CC3CC(CC(C3)C1)C2 (configuration not stated)	Env fusion inh 86 (no result: GSIS activator)
Cc1ccc(C(CCNC(C)c2cccs2)c2ccco2)cc1 (configuration not stated)	Env fusion inh 66 (no result: Cneo AK release, GSIS activator)
C[C@H]1CCCCO[C@H](CN(C)S(=O)(=O)c2ccc(Cl)cc2)[C@@H](C)CN([C@@H](C)CO)C(=O)c2cc(NC(=O)Nc3ccc(F)cc3)ccc2O1	none (no result: CDK5 inh, dFosB activator)
COc1ccccc1S(=O)(=O)N(C)C[C@H]1Oc2cc(C#CCC3CCCC3)ccc2S(=O)(=O)N([C@H](C)CO)C[C@@H]1C	PAX8 inh HTS 73.3 (no result: CDK5 inh, dFosB activator)
COC(=O)C1CCN(c2cc(Cl)nc(N)n2)CC1	GSIS activator 48 (no result: Cneo AK release)
CCc1nn2c(N)c(/C=C3\C=Nc4ccccc43)c(=O)nc2s1	none
Cc1ccc(C2CN(C)C3(C(=O)Nc4ccccc43)C23COc2ccccc2C3=O)cc1 (configuration not stated)	Env fusion inh inconclusive (no result: GSIS activator)
CCc1nc(N2[C@H](C#N)[C@H](c3ccccc3-c3ccccc3C)[C@H]2CO)sc1C	none (no result: CDK5 inh, Cneo AK release, dFosB activator)
COc1cccc(OCc2nc3c4cnn(-c5ccccc5)c4ncn3n2)c1	GSIS activator 57.2 (no result: Env fusion inh, PAX8 inh HTS)
COc1ccc(NC(=O)Nc2nnc(-c3cccs3)s2)cc1	none (no result: Cneo AK release)
CCCCCNC(=O)C(c1ccncc1)n1c(=O)c(-c2cc3ccccc3[nH]2)nc2ccccc21 (configuration not stated)	Env fusion inh 74.9 (no result: CDK5 inh, Cneo AK release, dFosB activator)
Cc1noc(C)c1NC(=O)N(C)C[C@H]1OCCCC[C@H](C)Oc2ccc(NC(=O)c3ccccc3)cc2C(=O)N([C@@H](C)CO)C[C@@H]1C	none (no result: CDK5 inh, dFosB activator)
CC(=O)N1CC2(C1)[C@@H](c1ccccc1)[C@H](CO)N2C(=O)Cc1ccccc1	none (no result: CDK5 inh, Env fusion inh, Cneo AK release, PAX8 inh HTS, dFosB activator)
C=C1C(=O)C2=CC1CCC(=O)C1(C)CCC(OC(C)=O)C(C)(C)C1CC2O (configuration not stated)	PAX8 inh HTS 104.8 (no result: Cneo AK release)
Cc1cc(C(=O)Nc2ccc3c(c2)C(=O)N(C)[C@H]2CC[C@H](CC(=O)N[C@H](C)c4ccccc4)O[C@H]2CO3)no1	none (no result: CDK5 inh, dFosB activator)
CCC(=O)N1[C@H](CO)[C@H](c2ccccc2)[C@H]1CNC(=O)CN1CCOCC1	none (no result: CDK5 inh, Env fusion inh, dFosB activator)
C[C@@]12C(=O)Nc3ccc(Cl)cc3C(=O)N1[C@H]1c3cc(Cl)ccc3OC[C@@H]1[C@@H]2c1ccccc1	none (no result: GSIS activator)
O=c1c(Br)c(Br)cnn1-c1ccccc1	PAX8 inh HTS 107 (no result: Cneo AK release)
O=C(Cc1ccccn1)N1CC[C@@H]2[C@H]1c1cc(-c3cccc(F)c3)ccc1N[C@@H]2CO	none (no result: CDK5 inh, Env fusion inh, dFosB activator)
CCC(=O)NC[C@@H]1[C@@H](c2ccccc2)[C@@H](CO)N1C(=O)C1CCC1	none (no result: CDK5 inh, Env fusion inh, dFosB activator)
CC(=O)C1=C(c2ccc(Br)cc2)C(=O)c2ccccc2C1=O	Env fusion inh 141, PAX8 inh HTS 99
C[C@H]1CN([C@@H](C)CO)C(=O)c2cccc(NC(=O)c3ccncc3)c2O[C@H]1CN(C)Cc1ccc2c(c1)OCO2	none (no result: CDK5 inh, dFosB activator)
CCN(CC)CC(=O)Nc1cccc2c1C(=O)c1ccccc1C2=O	none
COc1cc(/C=C2/NC(=O)N(CC(=O)Nc3cccc(C)c3)C2=O)ccc1OCC(N)=O	none
Cc1ccc(-n2ncc(Br)c(Br)c2=O)cc1	none (no result: Env fusion inh, GSIS activator, PAX8 inh HTS)
COc1ccc(CN(C)C(=O)Cn2ccsc2=N)cc1OC	none
Cc1cccc([C@@H]2[C@@H]3C(=O)N(Cc4ccccc4)C(=O)[C@@H]3[C@]3(CC(C)C)C(=O)N(c4cccc(Cl)c4)C(=O)N23)c1	Env fusion inh 55.4
COc1ccc(C(C(=O)NC2CCCCC2)N(C(=O)CCl)c2ccc(C)cc2)cc1 (configuration not stated)	Env fusion inh 56, PAX8 inh HTS 111 (no result: Cneo AK release, GSIS activator)
CCC(C)OC(=O)c1[nH]c2c(c1C)C(=O)CC(c1ccc(N(C)C)cc1)C2 (configuration not stated)	Env fusion inh inconclusive, dFosB activator 28.7
Cc1cccn2c(=O)c3cc(C(=O)NC4CCCC4)c(=N)n(Cc4ccc(F)cc4)c3nc12	none
COc1ccc(-c2noc(CCC(=O)Nc3cccnc3)n2)cc1OC	GSIS activator 66 (no result: Env fusion inh, PAX8 inh HTS)
CN(CCCC(=O)Nc1ccncc1)S(=O)(=O)c1ccc(Cl)cc1	Env fusion inh 66.1 (no result: GSIS activator)
Cc1cc(C(=O)NCc2cc(C)n(C)n2)sc1-c1ccccc1	Env fusion inh 56 (no result: GSIS activator, PAX8 inh HTS)
O=C(Nc1nc(-c2ccc(-c3ccccc3)cc2)cs1)C1=COCCO1	GSIS activator 84 (no result: Cneo AK release)
CCC(C(=O)Nc1cc(C(=O)Nc2cc(C)ccn2)ccc1Cl)c1ccccc1 (configuration not stated)	PAX8 inh HTS 69.4 (no result: Env fusion inh, Cneo AK release)
COc1ccccc1OCCOc1ccc(/C=C2/C(=N)N3OC(C)=CC3=NC2=O)cc1OC	GSIS activator 286.8 (no result: PAX8 inh HTS)
Cc1[nH]n(-c2ccccc2)c(=O)c1N=Nc1cccc(C(=O)O)c1	Env fusion inh 58, PAX8 inh HTS 65
C[C@@H]1CN([C@H](C)CO)C(=O)c2cc(NC(=O)NC3CCCCC3)ccc2O[C@@H](C)CCCCO[C@H]1CN(C)S(=O)(=O)c1cccs1	none (no result: CDK5 inh, dFosB activator)
CC(C)CC#Cc1ccc2c(c1)O[C@H](CN(C)S(=O)(=O)c1ccc(F)cc1)[C@@H](C)CN([C@H](C)CO)S2(=O)=O	none (no result: CDK5 inh, dFosB activator)
NC(=O)C1CCN(c2cc(Cl)nc(N)n2)CC1	none (no result: Cneo AK release)
O=C(Cn1cnc2c(nnn2Cc2ccc(F)cc2)c1=O)Nc1cccc(F)c1	none (no result: Cneo AK release)
O=C(c1ccccc1)N1N=C(C(F)(F)F)CC1(O)c1ccccc1O (configuration not stated)	Env fusion inh 58
C[C@@H]1CN([C@@H](C)CO)C(=O)c2cc(NC(=O)C3CCCCC3)ccc2O[C@@H](C)CCCCO[C@H]1CN(C)C(=O)c1ccccc1	none (no result: CDK5 inh, dFosB activator)
NC(=S)NN=C1CCCCCCCCCC1	GSIS activator 55 (no result: Env fusion inh)
O=C(NCc1ccccc1)C(c1ccncc1)n1c(=O)c(-c2ccccc2)nc2ccccc21 (configuration not stated)	GSIS activator 44.9 (no result: CDK5 inh, Cneo AK release, dFosB activator)
